Measured values: ChEMBL document CHEMBL4689842, “EUbOPEN Chemogenomics Library wave 1” (2021)
Values joined by “and” are separate entries in the source; they are usually repeats but may differ in a detail not shown here. Equal values may be shown once.

Test system: HEK-293T
Assay: Multiplex assay against HEK293T;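 for Population Tubulin-Different-Phenotype (%): share of the cells with healthy nuclei that show this phenotype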
Format: toxicity, cell-based
Conditions: human
Procedure, shortened: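 Values for tubulin, mitochondrial-mass and membrane-permeability phenotypes are per cents of cells with healthy nuclei. These cells were identified by CellPathfinder machine-learning gating of live cells that had been stained at seeding with Hoechst33342, BioTracker Green Microtubule Cytoskeleton Dye, MitoTracker Red and Annexin V Alexa Fluor 680 and imaged on a CQ1 microscope at 37°C and 5% CO2 after compound addition. The gating first set Hoechst high-intensity objects apart from normal cells, then split normal cells into healthy, pyknosed or fragmented nuclei, and pyknosed cells into mitotic or apoptotic.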

[1] = 12 h, 1 µM, compound concentration 1 uM, replicate 1
[2] = 12 h, 1 µM, compound concentration 1 uM, replicate 2
[3] = 12 h, 10 µM, compound concentration 10 uM, replicate 1
[4] = 12 h, 10 µM, compound concentration 10 uM, replicate 2
[5] = 24 h, 1 µM, compound concentration 1 uM, replicate 1
[6] = 24 h, 1 µM, compound concentration 1 uM, replicate 2
[7] = 24 h, 10 µM, compound concentration 10 uM, replicate 1
[8] = 24 h, 10 µM, compound concentration 10 uM, replicate 2
[9] = 48 h, 1 µM, compound concentration 1 uM, replicate 1
[10] = 48 h, 1 µM, compound concentration 1 uM, replicate 2
[11] = 48 h, 10 µM, compound concentration 10 uM, replicate 1
[12] = 48 h, 10 µM, compound concentration 10 uM, replicate 2

## c1cn2cc(-c3ccc4cn[nH]c4c3)nc(Nc3ccc(N4CCOCC4)cc3)c2n1 [ENTOSPLETINIB]
[1]
  Population Apoptotic (%): 54%
  Population Fragmented Nuclei (%): 8%
  Population Healthy Nuclei (%): 40%
  Population Hoechst High Intensity Objects (%): 16%
  Population Membrane Permeable-Phenotype (%): 0%
  Population Mitochondria Different-Phenotype (%): 95%
  Population Mitotic Cells (%): 45%
  Population Normal (%): 83%
  Population Pyknosed Nuclei (%): 50%
  Population Tubulin-Different-Phenotype (%): 74%
  Total Cell Count: 207
[2]
  Population Apoptotic (%): 22%
  Population Fragmented Nuclei (%): 2%
  Population Healthy Nuclei (%): 36%
  Population Hoechst High Intensity Objects (%): 4%
  Population Membrane Permeable-Phenotype (%): 10%
  Population Mitochondria Different-Phenotype (%): 57%
  Population Mitotic Cells (%): 77%
  Population Normal (%): 95%
  Population Pyknosed Nuclei (%): 60%
  Population Tubulin-Different-Phenotype (%): 57%
  Total Cell Count: 197
[3]
  Population Apoptotic (%): 41%
  Population Fragmented Nuclei (%): 77%
  Population Healthy Nuclei (%): 6%
  Population Hoechst High Intensity Objects (%): 27%
  Population Membrane Permeable-Phenotype (%): 8%
  Population Mitochondria Different-Phenotype (%): 89%
  Population Mitotic Cells (%): 58%
  Population Normal (%): 72%
  Population Pyknosed Nuclei (%): 16%
  Population Tubulin-Different-Phenotype (%): 81%
  Total Cell Count: 1068
[4]
  Population Apoptotic (%): 35%
  Population Fragmented Nuclei (%): 52%
  Population Healthy Nuclei (%): 8%
  Population Hoechst High Intensity Objects (%): 22%
  Population Membrane Permeable-Phenotype (%): 7%
  Population Mitochondria Different-Phenotype (%): 85%
  Population Mitotic Cells (%): 64%
  Population Normal (%): 77%
  Population Pyknosed Nuclei (%): 38%
  Population Tubulin-Different-Phenotype (%): 85%
  Total Cell Count: 431
[5]
  Population Apoptotic (%): 43%
  Population Fragmented Nuclei (%): 6%
  Population Healthy Nuclei (%): 52%
  Population Hoechst High Intensity Objects (%): 15%
  Population Membrane Permeable-Phenotype (%): 6%
  Population Mitochondria Different-Phenotype (%): 93%
  Population Mitotic Cells (%): 56%
  Population Normal (%): 84%
  Population Pyknosed Nuclei (%): 41%
  Population Tubulin-Different-Phenotype (%): 72%
  Total Cell Count: 227
[6]
  Population Apoptotic (%): 24%
  Population Fragmented Nuclei (%): 4%
  Population Healthy Nuclei (%): 60%
  Population Hoechst High Intensity Objects (%): 2%
  Population Membrane Permeable-Phenotype (%): 5%
  Population Mitochondria Different-Phenotype (%): 48%
  Population Mitotic Cells (%): 75%
  Population Normal (%): 97%
  Population Pyknosed Nuclei (%): 35%
  Population Tubulin-Different-Phenotype (%): 61%
  Total Cell Count: 259
[7]
  Population Apoptotic (%): 33%
  Population Fragmented Nuclei (%): 75%
  Population Healthy Nuclei (%): 8%
  Population Hoechst High Intensity Objects (%): 28%
  Population Membrane Permeable-Phenotype (%): 11%
  Population Mitochondria Different-Phenotype (%): 85%
  Population Mitotic Cells (%): 66%
  Population Normal (%): 71%
  Population Pyknosed Nuclei (%): 15%
  Population Tubulin-Different-Phenotype (%): 75%
  Total Cell Count: 988
[8]
  Population Apoptotic (%): 40%
  Population Fragmented Nuclei (%): 51%
  Population Healthy Nuclei (%): 12%
  Population Hoechst High Intensity Objects (%): 20%
  Population Membrane Permeable-Phenotype (%): 4%
  Population Mitochondria Different-Phenotype (%): 88%
  Population Mitotic Cells (%): 59%
  Population Normal (%): 79%
  Population Pyknosed Nuclei (%): 35%
  Population Tubulin-Different-Phenotype (%): 93%
  Total Cell Count: 430
[9]
  Population Apoptotic (%): 43%
  Population Fragmented Nuclei (%): 10%
  Population Healthy Nuclei (%): 71%
  Population Hoechst High Intensity Objects (%): 7%
  Population Membrane Permeable-Phenotype (%): 1%
  Population Mitochondria Different-Phenotype (%): 56%
  Population Mitotic Cells (%): 56%
  Population Normal (%): 92%
  Population Pyknosed Nuclei (%): 17%
  Population Tubulin-Different-Phenotype (%): 45%
  Total Cell Count: 307
[10]
  Population Apoptotic (%): 18%
  Population Fragmented Nuclei (%): 6%
  Population Healthy Nuclei (%): 74%
  Population Hoechst High Intensity Objects (%): 2%
  Population Membrane Permeable-Phenotype (%): 5%
  Population Mitochondria Different-Phenotype (%): 21%
  Population Mitotic Cells (%): 81%
  Population Normal (%): 97%
  Population Pyknosed Nuclei (%): 19%
  Population Tubulin-Different-Phenotype (%): 55%
  Total Cell Count: 378
[11]
  Population Apoptotic (%): 23%
  Population Fragmented Nuclei (%): 64%
  Population Healthy Nuclei (%): 18%
  Population Hoechst High Intensity Objects (%): 25%
  Population Membrane Permeable-Phenotype (%): 6%
  Population Mitochondria Different-Phenotype (%): 43%
  Population Mitotic Cells (%): 76%
  Population Normal (%): 74%
  Population Pyknosed Nuclei (%): 16%
  Population Tubulin-Different-Phenotype (%): 57%
  Total Cell Count: 913
[12]
  Population Apoptotic (%): 26%
  Population Fragmented Nuclei (%): 47%
  Population Healthy Nuclei (%): 25%
  Population Hoechst High Intensity Objects (%): 20%
  Population Membrane Permeable-Phenotype (%): 4%
  Population Mitochondria Different-Phenotype (%): 71%
  Population Mitotic Cells (%): 73%
  Population Normal (%): 79%
  Population Pyknosed Nuclei (%): 27%
  Population Tubulin-Different-Phenotype (%): 93%
  Total Cell Count: 444

## Cn1cc(C2=C(c3cn(C4CCN(Cc5ccccn5)CC4)c4ccccc34)C(=O)NC2=O)c2ccccc21 [ENZASTAURIN]
[1]
  Population Apoptotic (%): 23% and 42%
  Population Fragmented Nuclei (%): 18% and 16%
  Population Healthy Nuclei (%): 49% and 29%
  Population Hoechst High Intensity Objects (%): 14% and 15%
  Population Membrane Permeable-Phenotype (%): 13% and 12%
  Population Mitotic Cells (%): 76% and 57%
  Population Normal (%): 85% and 84%
  Population Pyknosed Nuclei (%): 31% and 53%
  Total Cell Count: 539 and 569
[2]
  Population Apoptotic (%): 28% and 14%
  Population Fragmented Nuclei (%): 3% and 4%
  Population Healthy Nuclei (%): 77% and 86%
  Population Hoechst High Intensity Objects (%): 6% and 4%
  Population Membrane Permeable-Phenotype (%): 2% and 6%
  Population Mitochondria Different-Phenotype (%): 72% and 25%
  Population Mitotic Cells (%): 71% and 85%
  Population Normal (%): 93% and 95%
  Population Pyknosed Nuclei (%): 19% and 9%
  Population Tubulin-Different-Phenotype (%): 87% and 37%
  Total Cell Count: 1031 and 1115
[5]
  Population Apoptotic (%): 49% and 19%
  Population Fragmented Nuclei (%): 19% and 16%
  Population Healthy Nuclei (%): 39% and 65%
  Population Hoechst High Intensity Objects (%): 24% and 11%
  Population Membrane Permeable-Phenotype (%): 11% and 6%
  Population Mitotic Cells (%): 50% and 80%
  Population Normal (%): 75% and 88%
  Population Pyknosed Nuclei (%): 41% and 18%
  Population Tubulin-Different-Phenotype (%): 76% and 32%
  Total Cell Count: 506 and 516
[6]
  Population Fragmented Nuclei (%): 4% and 12%
  Population Healthy Nuclei (%): 85% and 83%
  Population Hoechst High Intensity Objects (%): 9% and 5%
  Population Membrane Permeable-Phenotype (%): 3% and 4%
  Population Mitotic Cells (%): 68% and 93%
  Population Normal (%): 90% and 94%
  Population Tubulin-Different-Phenotype (%): 77% and 27%
  Total Cell Count: 1011 and 1578
